# Legend:
# [1] = tested on: B16; test: The compound was tested for Cytotoxic concentration against B16 melanoma cells relative to paclitaxel; type: functional; conditions: Mus musculus, B16, read-out: ED50
# [2] = tested on: B16; test: The compound was tested for Cytotoxic concentration against B16 melanoma cells.; type: functional; conditions: Mus musculus, B16, read-out: ED50
# [3] = Ratio of ED50 in microtubule assembly in presence of paclitaxel to only compound; type: functional
# Outline: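 Bovine brain tubulin purified by three temperature-dependent assembly-disassembly cycles plus phosphocellulose-biogel P-10 chromatography, cleared at 27000g for 10 min. Varied compound levels incubated with 10 μM tubulin and 0.5 mM GTP in PEM buffer (0.1 M Pipes pH 6.9, 1 mM MgSO₄, 1 mM EGTA), 37 °C, 15 min. Spun at 40000g for 4 min; supernatant protein by Bradford. […] Ratio against paclitaxel ED50.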
# [4] = molecular target: T1, Tubulin (Bos taurus) (UniProt Q6B856+Q862L2+Q862F3); test: Promotion of tubulin polymerization
# [5] = molecular target: T1, Tubulin (Bos taurus); test: ED50 relative to paclitaxel in promoting tubulin polymerization
# [6] = Water solubility of the compound; type: ADME; conditions: read-out: S
# Outline: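 Aqueous solubility by HPLC on a phenyl column. Mobile phases were 50% methanol/water and acetonitrile. The standard curve came from about 0.5 mg sample in 1 mL methanol with serial dilutions, plotting concentration against HPLC peak area. For samples, about 0.4 mg was placed in 9 mL water and sonicated 15 min in a cold-water bath.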
# [7] = Water solubility relative to Paclitaxel solubility; type: ADME; conditions: buffer
# Outline: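 Solubility in water by HPLC on a phenyl column: mobile phase A, 50% methanol/50% water; mobile phase B, acetonitrile. About 0.4 mg compound placed in 9 mL water in a 10 mL volumetric flask, sonicated 15 min in cold water. Quantified against a methanol standard curve (about 0.5 mg/mL serially diluted) of concentration vs HPLC peak area. Reported in µg/mL and as a ratio to paclitaxel solubility.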
SMILES,ED50 [4] [nM],ED50 [5] [nM],solubility [6] [µg/mL],Ratio [7],EC50 [1] [nM],EC50 [2] [nM],Ratio [3]
CC(=O)O[C@H]1C(=O)[C@@]2(C)[C@H]([C@H](OC(=O)c3ccccc3)[C@]3(O)C[C@H](OC(=O)[C@H](O)[C@@H](NC(=O)c4ccccc4)c4ccccc4)C(C)=C1C3(C)C)[C@]1(OC(C)=O)CO[C@@H]1C[C@@H]2O [PACLITAXEL],,,0.3,1,,,
CCCCOC(=O)N[C@H]([C@@H](O)C(=O)O[C@H]1C[C@@]2(O)[C@@H](OC(=O)c3ccccc3)[C@@H]3[C@]4(OC(C)=O)CO[C@@H]4C[C@H](O)[C@@]3(C)C(=O)[C@H](O)C(=C1C)C2(C)C)C(C)(C)C,800,930,27,90,31.3,64,
CC(=O)O[C@@]12CO[C@@H]1C[C@H](O)[C@@]1(C)C(=O)[C@H](O)C3=C(C)[C@@H](OC(=O)[C@H](O)[C@@H](NC(=O)OC(C)(C)C)c4ccccc4)C[C@@](O)([C@@H](OC(=O)c4ccccc4)[C@H]21)C3(C)C.O.O.O [DOCETAXEL],510,1140,5,17,27,11,0.45
CC(=O)O[C@@]12CO[C@@H]1C[C@H](O)[C@@]1(C)C(=O)[C@H](O)C3=C(C)[C@@H](OC(=O)[C@H](O)[C@@H](NC(=O)Nc4ccccc4)C(C)(C)C)C[C@@](O)([C@@H](OC(=O)c4ccccc4)[C@H]21)C3(C)C,330,1040,1.4,4.7,26.8,18.8,
CC(=O)O[C@@]12CO[C@@H]1C[C@H](O)[C@@]1(C)C(=O)[C@H](O)C3=C(C)[C@@H](OC(=O)[C@H](O)[C@@H](NC(=O)Oc4ccccc4)C(C)(C)C)C[C@@](O)([C@@H](OC(=O)c4ccccc4)[C@H]21)C3(C)C,1300,930,,,31.3,> 1000,1.4
CC(=O)O[C@@]12CO[C@@H]1C[C@H](O)[C@@]1(C)C(=O)[C@H](O)C3=C(C)[C@@H](OC(=O)[C@H](O)[C@@H](NC(=O)c4ccccc4)C(C)(C)C)C[C@@](O)([C@@H](OC(=O)c4ccccc4)[C@H]21)C3(C)C,1700,930,2.8,9.3,,,
CCCCCCOC(=O)N[C@H]([C@@H](O)C(=O)O[C@H]1C[C@@]2(O)[C@@H](OC(=O)c3ccccc3)[C@@H]3[C@]4(OC(C)=O)CO[C@@H]4C[C@H](O)[C@@]3(C)C(=O)[C@H](O)C(=C1C)C2(C)C)C(C)(C)C,2100,930,,,31.3,370,2.3

# The next lines start with results.
ED50 [4] [nM],ED50 [5] [nM],solubility [6] [µg/mL],Ratio [7],SMILES,EC50 [1] [nM],EC50 [2] [nM],Ratio [3]
1350,1050,,,CC(=O)O[C@@]12CO[C@@H]1C[C@H](O)[C@@]1(C)C(=O)[C@H](O)C3=C(C)[C@@H](OC(=O)[C@H](O)[C@@H](NC(=O)C(C)(C)C)C(C)(C)C)C[C@@](O)([C@@H](OC(=O)c4ccccc4)[C@H]21)C3(C)C,29,930,1.3
630,1050,29,97,CC(=O)O[C@@]12CO[C@@H]1C[C@H](O)[C@@]1(C)C(=O)[C@H](O)C3=C(C)[C@@H](OC(=O)[C@H](O)[C@@H](NC(=O)NC(C)(C)C)C(C)(C)C)C[C@@](O)([C@@H](OC(=O)c4ccccc4)[C@H]21)C3(C)C,29,26,
350,930,28,93,CC(=O)O[C@@]12CO[C@@H]1C[C@H](O)[C@@]1(C)C(=O)[C@H](O)C3=C(C)[C@@H](OC(=O)[C@H](O)[C@@H](NC(=O)OC(C)(C)C)C(C)(C)C)C[C@@](O)([C@@H](OC(=O)c4ccccc4)[C@H]21)C3(C)C,31.3,12.5,
3200,900,,,CC(=O)O[C@@]12CO[C@@H]1C[C@H](O)[C@@]1(C)C(=O)[C@H](O)C3=C(C)[C@@H](OC(=O)[C@H](O)[C@@H](/N=C(/S)NC(C)(C)C)C(C)(C)C)C[C@@](O)([C@@H](OC(=O)c4ccccc4)[C@H]21)C3(C)C,24.4,> 1000,3.6
500,1050,26,87,CC(=O)O[C@@]12CO[C@@H]1C[C@H](O)[C@@]1(C)C(=O)[C@H](O)C3=C(C)[C@@H](OC(=O)[C@H](O)[C@@H](NC(=O)CC(C)(C)C)C(C)(C)C)C[C@@](O)([C@@H](OC(=O)c4ccccc4)[C@H]21)C3(C)C,29,104,
500,930,28,93,CC(=O)O[C@@]12CO[C@@H]1C[C@H](O)[C@@]1(C)C(=O)[C@H](O)C3=C(C)[C@@H](OC(=O)[C@H](O)[C@@H](NC(=O)OCC(C)C)C(C)(C)C)C[C@@](O)([C@@H](OC(=O)c4ccccc4)[C@H]21)C3(C)C,,,
420,930,26,87,CCC(C)(C)OC(=O)N[C@H]([C@@H](O)C(=O)O[C@H]1C[C@@]2(O)[C@@H](OC(=O)c3ccccc3)[C@@H]3[C@]4(OC(C)=O)CO[C@@H]4C[C@H](O)[C@@]3(C)C(=O)[C@H](O)C(=C1C)C2(C)C)C(C)(C)C,31.3,18,
